In ChEMBL document CHEMBL1129480, “Design and synthesis of 1-aminocycloalkane-1-carboxylic acid-substituted deltorphin analogues: unique delta and mu opioid activity in modified peptides” (J Med Chem, 1996) one finds Ki and IC50 data, which are given here for ten compounds.

Square brackets hold non-standard residues; d marks the D form. Peptide text beside a SMILES is read from it. Ac6c = NC1(C(=O)O)CCCCC1; Ac5c = NC1(C(=O)O)CCCC1; Ac3c = NC1(C(=O)O)CC1

Assay [1] deals with Mu-type opioid receptor (Rattus norvegicus, UniProt P33535). The experiment in a line: Displacement of [3H]DAGO (1.28 nM) from Opioid receptor mu 1. A digest of the protocol:
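Rat brain synaptosomal membranes, preincubated, in 50 mM HEPES pH 7.5, 5 mM MgCl2, glycerol, protease inhibitors with [3H]DAGO for 120 min at 22-23 °C. Baseline set with 2 µM unlabeled peptide. Filtration, washes with ice-cold buffer containing 0.01% BSA or lactalbumin. Duplicates over 6-14 concentrations spanning 1000-fold, or triplicates with 25-35 concentrations fitted to one- or two-site models. Ki from IC50 by Cheng-Prusoff.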

Assay [2] has as its target Delta-type opioid receptor (Rattus norvegicus, UniProt P33533). Put plainly: Displacement of [3H]DPDPE (0.63 nM) from Opioid receptor delta 1. A digest of the protocol: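 Rat brain synaptosomal membranes, preincubated, incubated with [3H]DPDPE in 50 mM HEPES pH 7.5, 5 mM MgCl2, glycerol, protease inhibitors, 120 min at 22-23 °C. Nonspecific baseline from 2 µM unlabeled peptide. Filtered, washed with ice-cold buffer plus 0.01% BSA or lactalbumin. Duplicates, 6-14 concentrations over 1000-fold, or triplicates with 25-35 concentrations for one/two-site fits. Ki via Cheng-Prusoff.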
In general terms: Displacement assays read how much labelled ligand stays bound in the presence of the test substance.

Assay [3] addresses Delta-type opioid receptor (Mus musculus, UniProt P32300). The experiment in a line: Inhibitory activity against Opioid receptor delta 1 of mouse vas deferens (MVD). In kind it is tissue-based.
In assay [4] the target is Mu-type opioid receptor (Cavia porcellus, UniProt P97266). The experiment in a line: Compound was evaluated for its inhibitory activity towards Opioid receptor mu 1 of guinea pig ileum (GPI). It is filed as tissue-based. An outline of the steps:
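Guinea pig ileum segment (2-3 cm) in 20 mL organ bath with 70 µM hexamethonium bromide and 0.125 µM mepyramine maleate, 95% O2/5% CO2, 36 °C. Transmural stimulation, 0.5 ms square pulses at 0.1 Hz, 1.5× maximal-twitch voltage (~30 V). Dose-response curves against reference agonists (dermorphin or morphine). IC50 as mean ± SE of four independent experiments.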

Mu-type opioid receptor (Rattus norvegicus, UniProt P33535), sequence (P33535 whole entry): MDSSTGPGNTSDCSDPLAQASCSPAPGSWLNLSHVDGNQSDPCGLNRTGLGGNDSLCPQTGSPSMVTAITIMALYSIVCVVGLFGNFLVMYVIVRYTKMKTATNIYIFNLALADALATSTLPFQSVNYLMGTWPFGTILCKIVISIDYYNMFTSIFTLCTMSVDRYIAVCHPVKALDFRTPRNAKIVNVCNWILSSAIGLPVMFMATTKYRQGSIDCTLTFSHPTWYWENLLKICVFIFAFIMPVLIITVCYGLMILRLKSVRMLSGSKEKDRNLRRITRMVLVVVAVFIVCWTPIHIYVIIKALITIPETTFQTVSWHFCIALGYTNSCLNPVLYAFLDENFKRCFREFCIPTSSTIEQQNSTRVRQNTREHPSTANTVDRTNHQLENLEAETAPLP
Delta-type opioid receptor (Mus musculus, UniProt P32300), sequence (P32300 whole entry): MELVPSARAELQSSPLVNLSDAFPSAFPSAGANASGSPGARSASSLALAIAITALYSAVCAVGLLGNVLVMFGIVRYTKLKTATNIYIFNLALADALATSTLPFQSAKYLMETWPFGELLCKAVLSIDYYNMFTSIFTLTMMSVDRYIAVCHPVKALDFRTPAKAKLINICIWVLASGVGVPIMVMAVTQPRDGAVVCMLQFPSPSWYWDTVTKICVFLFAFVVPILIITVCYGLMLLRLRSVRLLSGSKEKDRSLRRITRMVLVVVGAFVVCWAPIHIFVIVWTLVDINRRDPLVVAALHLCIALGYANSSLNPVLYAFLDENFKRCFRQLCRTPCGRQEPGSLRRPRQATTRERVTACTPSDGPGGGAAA
Mu-type opioid receptor (Cavia porcellus, UniProt P97266), sequence (P97266 whole entry): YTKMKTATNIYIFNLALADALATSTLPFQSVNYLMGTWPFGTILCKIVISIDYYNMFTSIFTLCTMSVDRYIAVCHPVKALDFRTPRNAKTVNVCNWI
Delta-type opioid receptor (Rattus norvegicus, UniProt P33533), sequence (P33533 whole entry): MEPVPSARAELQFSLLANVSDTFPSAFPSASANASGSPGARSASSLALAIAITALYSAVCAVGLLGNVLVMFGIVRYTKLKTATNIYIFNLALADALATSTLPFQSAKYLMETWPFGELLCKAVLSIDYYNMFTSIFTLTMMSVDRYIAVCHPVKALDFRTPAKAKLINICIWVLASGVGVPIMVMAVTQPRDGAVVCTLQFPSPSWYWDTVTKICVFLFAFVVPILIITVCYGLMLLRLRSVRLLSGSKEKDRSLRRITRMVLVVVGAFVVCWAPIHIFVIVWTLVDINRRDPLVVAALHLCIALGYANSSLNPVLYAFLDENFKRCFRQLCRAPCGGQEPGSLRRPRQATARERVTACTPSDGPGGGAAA

One may read the Ki as the dissociation constant of the complex between target and ligand, obtained from inhibition or displacement. A high value points to a looser hold on the target. The term IC50 denotes the point on the concentration scale where inhibition reaches its midpoint. Low values mean higher potency, high ones lower potency. Take `CC(C)[C@H](NC(=O)[C@@H](NC(=O)C1(NC(=O)[C@H](Cc2ccccc2)NC(=O)[C@H](C)NC(=O)[C@@H](N)Cc2ccc(O)cc2)CC1)C(C)C)C(=O)NCC(N)=O` (H-YAF[Ac3c]VVG-NH2): the Ki in assay [1] was determined as 0.27 nM; in assay [2], 0.054 nM. Besides, the IC50 in assay [3] was determined as 0.43 nM; in assay [4], 15 nM.

In the case of `CC(C)[C@H](NC(=O)[C@@H](NC(=O)C1(NC(=O)[C@H](Cc2ccccc2)NC(=O)[C@H](C)NC(=O)[C@@H](N)Cc2ccc(O)cc2)CCCC1)C(C)C)C(=O)NCC(N)=O` (H-YAF[Ac5c]VVG-NH2), the Ki in assay [1] was 0.58 nM; in assay [2] it was 0.054 nM. For the same compound, the results for the IC50 in assay [3] and in assay [4] were 0.19 nM and 140 nM, respectively.

For `CC(C)[C@H](NC(=O)[C@@H](NC(=O)C1(NC(=O)[C@H](Cc2ccccc2)NC(=O)[C@H](C)NC(=O)[C@@H](N)Cc2ccc(O)cc2)CCCCC1)C(C)C)C(=O)NCC(N)=O` (H-YAF[Ac6c]VVG-NH2), the Ki in assay [1] was determined as 2.45 nM; in assay [2], 0.045 nM. Besides, the IC50 turned out to be 0.52 nM in assay [3] and 558 nM in assay [4].

In the case of `CC(C)[C@H](NC(=O)[C@H](CC(=O)O)NC(=O)C1(NC(=O)[C@H](C)NC(=O)[C@@H](N)Cc2ccc(O)cc2)CC1)C(=O)N[C@H](C(=O)NCC(N)=O)C(C)C` (H-YA[Ac3c]DVVG-NH2), the results for the Ki in assay [1] and in assay [2] were 10200 nM and 19 nM, respectively. The IC50 is 458 nM in assay [3] and more than 10000 nM in assay [4].

As for `CC(C)[C@H](NC(=O)[C@H](CC(=O)O)NC(=O)C1(NC(=O)[C@H](C)NC(=O)[C@@H](N)Cc2ccc(O)cc2)CCCC1)C(=O)N[C@H](C(=O)NCC(N)=O)C(C)C` (H-YA[Ac5c]DVVG-NH2), the figures for the Ki in assay [1] and in assay [2] were 6820 nM and 15.4 nM, respectively. For the same compound, the IC50 in assay [3] is 1640 nM; in assay [4] it was more than 10000 nM.

With `CC(C)[C@H](NC(=O)[C@H](CC(=O)O)NC(=O)C1(NC(=O)[C@H](C)NC(=O)[C@@H](N)Cc2ccc(O)cc2)CCCCC1)C(=O)N[C@H](C(=O)NCC(N)=O)C(C)C` (H-YA[Ac6c]DVVG-NH2), the Ki was 5460 nM in assay [1] and 3.28 nM in assay [2]. The IC50 is 540 nM in assay [3] and more than 10000 nM in assay [4].

Take `CC(C)[C@H](NC(=O)[C@H](CC(=O)O)NC(=O)C1(NC(=O)[C@@H](N)Cc2ccc(O)cc2)CCCCC1)C(=O)N[C@H](C(=O)NCC(N)=O)C(C)C` (H-Y[Ac6c]DVVG-NH2): the Ki worked out at 441000 nM in assay [1] and 5260 nM in assay [2].

With `CC(C)[C@H](NC(=O)[C@H](CC(=O)O)NC(=O)[C@H](Cc1ccccc1)NC(=O)C1(NC(=O)[C@@H](N)Cc2ccc(O)cc2)CCCCC1)C(=O)N[C@H](C(=O)NCC(N)=O)C(C)C` (H-Y[Ac6c]FDVVG-NH2), the inhibition constant (Ki) in assay [1] turned out to be 3110 nM; in assay [2], 2.48 nM.

Take `CC(C)[C@H](NC(=O)[C@H](CC(=O)O)NC(=O)C1(NC(=O)C2(NC(=O)[C@@H](N)Cc3ccc(O)cc3)CCCCC2)CCCCC1)C(=O)N[C@H](C(=O)NCC(N)=O)C(C)C` (H-Y[Ac6c][Ac6c]DVVG-NH2): the Ki in assay [1] worked out at 14800 nM; in assay [2] it was 87.8 nM.

Take `CC(C)[C@H](NC(=O)[C@H](CC(=O)O)NC(=O)[C@H](Cc1ccccc1)NC(=O)[C@@H](C)NC(=O)[C@@H](N)Cc1ccc(O)cc1)C(=O)N[C@H](C(=O)NCC(N)=O)C(C)C` [DELTORPHIN C]: the Ki was determined as 147 nM in assay [1] and 0.15 nM in assay [2]. In assay [4], the IC50 worked out at 337 nM.
